The array DNA melting data of Ke et al. (doi:10.1101/2024.01.08.574731)

How the values were obtained:
[1] = melting temperature; fluorescence melt of hairpins on a sequencing array, two-state fit, raised by 9.35 °C to match UV melts; conditions: sodium 0.088 M
Outline: (§1)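 Cy3 signals were normalised both to pre-quench Cy3 and to control constructs. They came from library hairpins carrying annealed Cy3 and quencher oligos on a sequenced MiSeq flow cell, imaged in 50 mM Na-HEPES pH 8.0, 25 mM NaCl, in 2.5 °C steps up to 60 °C. Bootstrapped two-state fits gave melting temperature and folding enthalpy, and four replicates were combined by inverse variance. Fitted temperatures were then raised by 9.35 °C to match UV melts.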

[2] = folding enthalpy; higher = less favourable; fluorescence melt of hairpins on a sequencing array, two-state fit; conditions: sodium 0.088 M
Outline: as §1

| Sequence | Tm [1] [°C] | folding enthalpy [2] [kcal/mol] |
| --- | --- | --- |
| GTGCCTGGAAACGGGTAC ((.((.(....).)).)) | 44 | -18.6 |
| GATCCCCAGTGGGATC ((((((....)))))) | 59.1 | -43.5 |
| GATCGGGTCTCCGATC ((((((....)))))) | 59.1 | -41.2 |
| GAGCTAGGAAACTAGTTC ((.((((....)))).)) | 37.2 | -26.8 |
| GCCTCCTCGAAAGAGGGC (((..(((....)))))) | 43.9 | -9.35 |
| GCACTGCGAAAGCGCTGC (((..((....))..))) | 42.6 | -20.6 |
| GCGGACCCCCGC ((((....)))) | 53.3 | -34.6 |
| CGCTCGGAAACGAGTGCG ((((((....)))..))) | 44.9 | -15.8 |
| GTGAGTCGAAAGACCAC (((.(((....)))))) | 53 | -33.7 |
| GCAGGCGAAAGCCAATGC ((((((....)))..))) | 49.1 | -15.5 |
| GAGACACCGAAAGGTCTC (((..(((....)))))) | 42.2 | -20.4 |
| GTATAACCGAAAGGTTAC (((..(((....)))))) | 31.8 | -11.4 |
| GCACTCGAAAGAGGGTGC ((((((....)))..))) | 50.8 | -31.5 |
| GATCTTTTCTAAGATC ((((((....)))))) | 45.2 | -36.8 |
| GCCGAGGGAAACCCCAGC ((.(.((....)).).)) | 25.2 | -11.3 |
| GGACAACGAAAGTTATCC (((.(((....))).))) | 40 | -29.4 |
| GGATACGAAAGTATCC ((((((....)))))) | 66 | -39.1 |
| GATCAGGGGCCTGATC ((((((....)))))) | 53 | -33.1 |
| GATCATAAAAATGATC ((((((....)))))) | 36.8 | -27.4 |
| GTGCCAGGAAACCAGCAC ((((..(....)..)))) | 41.5 | -28.8 |
| GATGGACGAAAGTCTATC (((.(((....))).))) | 52.9 | -30.9 |
| GGGTGTGGAAACGCATCC ((.((.(....).)).)) | 41.3 | -26.3 |
| CGATACGGAAACGTTTCG (((.(((....))).))) | 45.9 | -34.6 |

| Sequence | Tm [1] [°C] | folding enthalpy [2] [kcal/mol] |
| --- | --- | --- |
| GAGCGGCGAAAGCCCTC (((.(((....)))))) | 53 | -16.1 |
| GATCGCGAAAGCGAAATC ((((((....)))..))) | 37.2 | -9.22 |
| GCTTCGCGAAAGCGGGGC ((..(((....)))..)) | 57.9 | -18.5 |
| GATCGCATGGGCGATC ((((((....)))))) | 68.5 | -40.5 |
| GCCTGCGAAAGCACGGC ((((((....))).))) | 63.2 | -29.7 |
| GAGAGACGAAAGTCACTC (((.(((....))).))) | 51.3 | -35.1 |
| GCTTGCGAAAGCACAAGC ((((((....)))..))) | 45.3 | -16.1 |
| CGTTCGGAAACGAAAACG ((((((....)))..))) | 34.9 | -24.8 |
| CAATCAGAAATGGTTG (((.((....)).))) | 29.3 | -13.9 |
| GGTAAAGGAAACCTTACC (((((.(....).))))) | 35.5 | -22 |
| GCAGACGAAAGTCCATGC ((((((....)))..))) | 35.3 | -16.5 |
| CAAGAGAAATCTTG (((((....))))) | 31.7 | -10.5 |
| GATCGTAAGGACGATC ((((((....)))))) | 53.4 | -31.8 |
| GATCTGTGGTCAGATC ((((((....)))))) | 49.6 | -38.7 |
| GATCGCATCGGCGATC ((((((....)))))) | 68.8 | -33.6 |
| GCCGAGCGAAAGCACAGC ((.(.((....)).).)) | 40.1 | -15.1 |
| GGATCAGGAAACTGACCC ((.((((....)))).)) | 41.4 | -27.7 |
| GTAGGTGGAAACGCCTAC (((((.(....).))))) | 51.9 | -32.8 |
| GACTGGGCGAAAGCCGTC (((..(((....)))))) | 56.1 | -10.4 |
| GGCAGGGGAAACCCTGTC (.(((((....))))).) | 55.9 | -29.9 |
| GATCGGCTTTCCGATC ((((((....)))))) | 58.6 | -37 |
| GTCTTTGGAAACAAAGAC (((((((....))))))) | 56.5 | -42.3 |
| GGAATCGAAAGATCTCC ((((((....))).))) | 30.8 | -18.4 |

| Sequence | Tm [1] [°C] | folding enthalpy [2] [kcal/mol] |
| --- | --- | --- |
| GCCCCCGAAAGGGCAGGC ((((((....)))..))) | 50.4 | -17.9 |
| GTAATAGGAAACTGTTAC ((((.((....)).)))) | 36.4 | -24.9 |
| TCTAGGAAACTAGA (((((....))))) | 29.7 | -10.5 |
| GGCTATCGAAAGATGCC (((.(((....)))))) | 52.8 | -25.3 |
| GATAGGACGAAAGTCATC (((..(((....)))))) | 25.2 | -7.28 |
| GGCTTGGCGAAAGCCGCC (((..(((....)))))) | 68.8 | -16.6 |
| GAGAAAGCGAAAGCTCTC (((..(((....)))))) | 40.2 | -14.6 |
| GTGCACGGAAACGTACAC (((.(((....))).))) | 48.5 | -31.8 |
| CGATCTCGGAAACGATCG (((..(((....)))))) | 36.7 | -20.3 |
| GTTGCAGGAAACCGCAAC (((((.(....).))))) | 51.5 | -43.8 |
| GAACTAGGAAACTGGTTC ((((.((....)).)))) | 43 | -29 |
| GCGTAATACGC ((((...)))) | 51.9 | -18.7 |
| GGAGTTCGAAAGAAATCC (((.(((....))).))) | 49.2 | -33.8 |
| GCTATGCGAAAGCTCAGC (((..((....))..))) | 36.2 | -19.1 |
| GATCAAGCCTTTGATC ((((((....)))))) | 49.2 | -40.7 |
| GATCGAGTGATCGATC ((((((....)))))) | 55.3 | -40.1 |
| GGCTACGGAAACACAGCC ((((..(....)..)))) | 35.5 | -23.6 |
| GATCGCATGTGCGATC ((((((....)))))) | 68.3 | -37.8 |
| GGTTTCCGAAAGGATACC (((.(((....))).))) | 50.5 | -36.7 |
| GGGTACGGAAACGTGTCC ((..(((....)))..)) | 40.6 | -24.8 |
| GATCGACAGGTCGATC ((((((....)))))) | 60.3 | -39.1 |
| GGTCCTGGAAACAGGGTC (..((((....))))..) | 37.8 | -16.1 |
| TAACCGAAAGGTTA (((((....))))) | 56.7 | -15.2 |
